Experimental data reported in ChEMBL document CHEMBL2157917, “Targeting conserved water molecules: design of 4-aryl-5-cyanopyrrolo[2,3-d]pyrimidine Hsp90 inhibitors using fragment-based screening and structure-based optimization” (Bioorg Med Chem, 2012).

Legend:
[1] = biological target: Heat shock protein HSP 90-beta (Homo sapiens, UniProt P08238); experiment: Inhibition of fluorescently labeled VER51001 binding to full length human HSP90beta after 30 mins by fluorescence polarization assay
[2] = Binding affinity to HSP90 after 30 mins by ITC assay
Method in brief: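 Isothermal titration calorimetry at 25 °C with stirring at 1000 rpm. Ligands came from a 20 mM DMSO stock and were run in dialysis buffer with 1% DMSO. Ligand 10 µM in the cell, protein 100–200 µM in the syringe, 8–16 injections at 300 s spacing. One-site fit.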

[3] = Binding affinity to hexa His-tagged HSP90 (9-236 aminoacids) by SPR assay
Method in brief: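 NTA chip charged with 0.5 mM Ni2+, then 100 nM His-tagged HSP90 captured to about 1500 RU. Running buffer 10 mM HEPES pH 7.4, 150 mM NaCl, EDTA, 0.05% Tween-20, 1% DMSO. Surface was reloaded for each concentration. Double-referenced sensorgrams were fitted globally to a single-step kinetic model.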

BT-474 = experiment: Antiproliferative activity against human BT474 cells after 4 days by SRB method; type: functional; conditions: BT-474, 96 h
HCT-116 = experiment: Antiproliferative activity against human HCT116 cells after 4 days by SRB method; type: functional; conditions: HCT-116, 96 h
MDA-MB-468 = experiment: Antiproliferative activity against human MDA-MB-468 cells after 4 days by SRB method; type: functional; conditions: MDA-MB-468, 96 h
[4] = biological target: T1, Voltage-gated inwardly rectifying potassium channel KCNH2 (Homo sapiens, UniProt Q12809); experiment: Inhibition of human ERG expressed in HEK293 cells by voltage-clamp method; type: cell-based
[5] = biological target: T1, Voltage-gated inwardly rectifying potassium channel KCNH2; experiment: Displacement of [3H]-dofetilide from human ERG

Sequence of Heat shock protein HSP 90-beta (P08238 whole entry): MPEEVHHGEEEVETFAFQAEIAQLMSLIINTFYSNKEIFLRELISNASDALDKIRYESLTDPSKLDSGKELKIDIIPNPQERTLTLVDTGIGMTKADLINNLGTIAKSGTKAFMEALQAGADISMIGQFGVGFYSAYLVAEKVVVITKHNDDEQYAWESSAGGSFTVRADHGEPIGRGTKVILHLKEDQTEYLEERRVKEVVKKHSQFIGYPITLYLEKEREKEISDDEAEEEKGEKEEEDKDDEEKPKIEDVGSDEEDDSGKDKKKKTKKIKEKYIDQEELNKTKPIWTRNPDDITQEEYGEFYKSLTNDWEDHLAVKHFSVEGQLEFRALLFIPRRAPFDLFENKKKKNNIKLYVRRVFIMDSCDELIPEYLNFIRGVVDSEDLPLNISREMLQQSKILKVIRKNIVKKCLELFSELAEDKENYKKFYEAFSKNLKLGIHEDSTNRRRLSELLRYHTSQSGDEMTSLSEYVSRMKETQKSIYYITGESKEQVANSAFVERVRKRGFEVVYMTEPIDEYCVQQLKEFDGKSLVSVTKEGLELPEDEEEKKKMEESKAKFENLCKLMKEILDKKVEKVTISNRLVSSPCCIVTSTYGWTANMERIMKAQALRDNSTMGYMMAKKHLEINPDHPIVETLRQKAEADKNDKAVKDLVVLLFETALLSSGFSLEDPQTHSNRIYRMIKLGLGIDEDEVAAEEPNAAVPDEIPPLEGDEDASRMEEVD
T1 sequence (Q12809 whole entry): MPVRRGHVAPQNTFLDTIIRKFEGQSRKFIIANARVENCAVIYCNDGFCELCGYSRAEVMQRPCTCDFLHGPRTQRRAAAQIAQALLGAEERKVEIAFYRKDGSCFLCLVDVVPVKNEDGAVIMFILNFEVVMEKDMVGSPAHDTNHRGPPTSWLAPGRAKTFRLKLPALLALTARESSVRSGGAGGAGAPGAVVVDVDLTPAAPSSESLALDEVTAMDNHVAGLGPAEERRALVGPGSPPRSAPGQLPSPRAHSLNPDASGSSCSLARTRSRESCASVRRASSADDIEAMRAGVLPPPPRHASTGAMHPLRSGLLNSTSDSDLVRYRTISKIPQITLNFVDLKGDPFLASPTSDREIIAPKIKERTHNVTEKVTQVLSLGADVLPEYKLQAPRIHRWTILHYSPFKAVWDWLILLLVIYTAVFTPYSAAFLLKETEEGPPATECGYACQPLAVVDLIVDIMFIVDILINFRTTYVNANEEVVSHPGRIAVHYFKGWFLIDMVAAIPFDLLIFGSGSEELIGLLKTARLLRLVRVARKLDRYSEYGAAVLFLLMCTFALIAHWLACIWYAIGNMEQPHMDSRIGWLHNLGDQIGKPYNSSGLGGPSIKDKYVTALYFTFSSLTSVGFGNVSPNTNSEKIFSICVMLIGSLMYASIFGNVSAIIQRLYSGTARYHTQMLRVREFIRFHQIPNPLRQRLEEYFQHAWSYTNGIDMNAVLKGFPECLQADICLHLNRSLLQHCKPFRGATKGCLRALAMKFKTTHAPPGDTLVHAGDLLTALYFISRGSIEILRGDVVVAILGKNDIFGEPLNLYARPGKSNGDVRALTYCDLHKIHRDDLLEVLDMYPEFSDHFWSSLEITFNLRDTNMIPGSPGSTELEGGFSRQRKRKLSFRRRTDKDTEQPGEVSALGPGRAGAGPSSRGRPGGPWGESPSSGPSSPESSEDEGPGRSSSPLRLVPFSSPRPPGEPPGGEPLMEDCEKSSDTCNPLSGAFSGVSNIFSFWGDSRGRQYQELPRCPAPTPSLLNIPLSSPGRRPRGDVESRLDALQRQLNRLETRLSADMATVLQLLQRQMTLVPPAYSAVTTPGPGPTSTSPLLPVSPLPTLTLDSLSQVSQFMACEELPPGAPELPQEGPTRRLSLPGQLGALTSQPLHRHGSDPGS

Structure (SMILES) | Ki [1] | Kd [3] | GI50 (BT-474) | further results
CSc1nc(-c2ccc(C)cc2C)c2c(C#N)n[nH]c2n1 | 5230 nM | 38000 nM | – | –
COc1cc(Cl)c(-c2nc(SCC(=O)N3CCC3)nc3[nH]cc(C#N)c23)cc1OC | < 1 nM | – | 31 nM | GI50 (HCT-116): 28 nM; GI50 (MDA-MB-468): 35 nM
COc1cc(Cl)c(-c2nc(SCC(=O)NCCF)nc3[nH]cc(C#N)c23)cc1O | 2 nM | – | 85 nM | GI50 (HCT-116): 728 nM; GI50 (MDA-MB-468): 183 nM
CCN(CC)CCSc1nc(-c2cc(OC)c(C#N)cc2Cl)c2c(C#N)c[nH]c2n1 | < 1 nM | – | 80 nM | –
CSc1nc(-c2ccc(F)cc2C)c2cc[nH]c2n1 | > 200000 nM | > 100000 nM | – | –
CSc1nc(-c2cc(OCCN3CCCC3)c(Cl)cc2Cl)c2c(C#N)c[nH]c2n1 | 4 nM | – | 48 nM | –
COc1cc(Cl)c(-c2nc(SCC(=O)NC(C)C)nc3[nH]cc(C#N)c23)cc1O | 3 nM | – | 161 nM | GI50 (HCT-116): 238 nM; GI50 (MDA-MB-468): 178 nM
COc1nc(-c2ccc(F)cc2C)c2c(C#N)c[nH]c2n1 | 628 nM | 2810 nM | – | Kd [2]: 725 nM
CSc1nc(-c2ccc(C#N)cc2)c2cc[nH]c2n1 | > 200000 nM | > 100000 nM | – | –
CNC(=O)CSc1nc(-c2cc(OC)c(OC)cc2Cl)c2c(C#N)c[nH]c2n1 | < 1 nM | – | 56 nM | GI50 (HCT-116): 42 nM; GI50 (MDA-MB-468): 33 nM
CSc1nc(-c2ccc(F)cc2C)c2c(C#N)c[nH]c2n1 | 358 nM | 430 nM | – | Kd [2]: 251 nM
CCN(CC)CCOc1cc(-c2nc(SCC(=O)NC)nc3[nH]cc(C#N)c23)c(Cl)cc1Cl | 8 nM | – | 78 nM | IC50 [4]: 17800 nM; IC50 [5]: 3140 nM
COc1cc(Cl)c(-c2nc(SC)nc3[nH]cc(C#N)c23)cc1OCCN1CCC(F)(F)C1 | 12 nM | – | 47 nM | –
CSc1nc(-c2ccc(C)cc2C)c2c(C)c[nH]c2n1 | > 200000 nM | 19300 nM | – | –
CSc1nc(-c2ccc(C)cc2C)c2c(Br)c[nH]c2n1 | > 200000 nM | > 20000 nM | – | –

More lines, main results first:

Ki [1] | Kd [3] | GI50 (BT-474) | Structure (SMILES) | further results
12800 nM | 2300 nM | – | CSc1nc(-c2ccc(F)cc2C)c2nc[nH]c2n1 | Kd [2]: 2730 nM
24500 nM | > 20000 nM | – | CSc1nc(-c2ccc(C#N)cc2)c2nc[nH]c2n1 | –
7 nM | – | 26 nM | CCN(CC)CCSc1nc(-c2cc(OC)c(OC)cc2Cl)c2c(C#N)c[nH]c2n1 | –
< 1 nM | – | 21 nM | COc1cc(Cl)c(-c2nc(SCC(=O)N3CCC3)nc3[nH]cc(C#N)c23)cc1O | GI50 (HCT-116): 172 nM; GI50 (MDA-MB-468): 28 nM
195 nM | – | – | CSc1nc(-c2ccc(C)cc2C)c2c(C#N)c[nH]c2n1 | Kd [2]: 156 nM
62 nM | – | 2010 nM | CCN(CC)CCOc1nc(-c2cc(OC)c(Cl)cc2Cl)c2c(C#N)c[nH]c2n1 | –
< 1 nM | – | 25 nM | CCOc1cc(-c2nc(SCC(=O)NC3CC3)nc3[nH]cc(C#N)c23)c(Cl)cc1OC | GI50 (HCT-116): 20 nM; GI50 (MDA-MB-468): 23 nM
> 200000 nM | > 100000 nM | – | CSc1nc(-c2ccc(C)cc2C)c2cc[nH]c2n1 | –
1720 nM | 2220 nM | – | CCc1nc(-c2ccc(F)cc2C)c2c(C#N)c[nH]c2n1 | Kd [2]: 1830 nM
